Results reported in ChEMBL document CHEMBL4152256, “Structure-activity relationship of new antimalarial 1-aryl-3-susbtituted propanol derivatives: Synthesis, preliminary toxicity profiling, parasite life cycle stage studies, target exploration, and targeted delivery” (Eur J Med Chem, 2018).
The source made the active and inactive calls. The rule behind the calls is not given here.

How the values were obtained:
[1] = Genotoxicity in Salmonella typhimurium TA1535 harboring pSK1002 assessed as survival at 1 mg/ml in absence of Sprague-Dawley rat liver S9 fraction after by SOS/umu assay relative to control; assay type: toxicity, organism-based; conditions: salmonella enterica subsp. enterica serovar typhimurium, read-out: Survival
[2] = Genotoxicity in Salmonella typhimurium TA1535 harboring pSK1002 assessed as survival at 1 mg/ml in presence of Sprague-Dawley rat liver S9 fraction after by SOS/umu assay relative to control; assay type: toxicity, organism-based; conditions: salmonella enterica subsp. enterica serovar typhimurium, read-out: Survival
[3] = Genotoxicity in Salmonella typhimurium TA1535 harboring pSK1002 assessed as umu gene induction at 1 mg/ml in presence of Sprague-Dawley rat liver S9 fraction after by SOS/umu assay relative to control; assay type: toxicity, organism-based; conditions: salmonella enterica subsp. enterica serovar typhimurium, read-out: FC
[4] = Selectivity index, ratio of CC50 for human HepG2A16 cells to IC50 for GFP-fused Plasmodium berghei sporozoites infected in human HepG2A16 cells; assay type: toxicity, cell-based; conditions: read-out: Ratio CC50/IC50
In short: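 HepG2-A16 cells were grown at 3 × 10^4 per well on collagen and infected with GFP P. berghei sporozoites (5 × 10^3 to 1 × 10^4 per well) from A. stephensi salivary glands. Compounds were added at infection, from 10 µg/mL top plus seven serial dilutions, and refreshed at 3 h and then every 24 h. After 40 h at 37 °C, EEFs were methanol-fixed, anti-Hsp70 immunolabelled and counted by high-content imaging. SI = HepG2 CC50 / liver-stage IC50.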

[5] = target: T1, HSP90 (Plasmodium falciparum 3D7) (UniProt Q8IL32); assay: Binding affinity to Plasmodium falciparum HSP90 nucleotide binding domain at 0.5 mM by SYPRO orange dye based DSF analysis
T1 sequence (whole entry): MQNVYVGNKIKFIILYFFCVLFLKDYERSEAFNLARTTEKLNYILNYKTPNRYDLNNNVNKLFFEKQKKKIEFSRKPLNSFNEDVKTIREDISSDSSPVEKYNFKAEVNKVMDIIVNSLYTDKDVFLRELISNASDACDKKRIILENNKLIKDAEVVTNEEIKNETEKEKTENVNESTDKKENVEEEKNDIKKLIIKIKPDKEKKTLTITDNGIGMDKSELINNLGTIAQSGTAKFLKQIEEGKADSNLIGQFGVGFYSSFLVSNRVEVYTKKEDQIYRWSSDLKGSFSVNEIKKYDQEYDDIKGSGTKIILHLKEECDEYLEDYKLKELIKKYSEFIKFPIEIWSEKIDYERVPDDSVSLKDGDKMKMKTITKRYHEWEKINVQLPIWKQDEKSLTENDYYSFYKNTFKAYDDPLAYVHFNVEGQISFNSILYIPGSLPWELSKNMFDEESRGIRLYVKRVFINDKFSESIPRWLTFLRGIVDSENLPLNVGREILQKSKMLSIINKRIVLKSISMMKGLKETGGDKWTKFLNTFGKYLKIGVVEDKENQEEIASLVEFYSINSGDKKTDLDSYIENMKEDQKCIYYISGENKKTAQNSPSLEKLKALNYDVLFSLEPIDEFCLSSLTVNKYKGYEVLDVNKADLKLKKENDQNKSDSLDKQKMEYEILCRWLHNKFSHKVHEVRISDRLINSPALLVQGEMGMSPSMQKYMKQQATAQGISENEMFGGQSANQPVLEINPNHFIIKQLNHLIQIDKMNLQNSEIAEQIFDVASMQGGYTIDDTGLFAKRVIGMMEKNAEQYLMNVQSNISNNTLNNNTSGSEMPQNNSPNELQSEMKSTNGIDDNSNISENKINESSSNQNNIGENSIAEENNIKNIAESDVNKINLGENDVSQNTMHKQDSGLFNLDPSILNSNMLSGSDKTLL
In short: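 Recombinant P. falciparum Hsp90 or GRP94 nucleotide-binding domain (0.05–0.2 mg/mL, optimized per protein) in 25 mM HEPES pH 7.5, 250 mM NaCl. Compound final concentration was 0.5 mM, with SYPRO Orange at 1:1000. Samples were heated from 18 to 90 °C at 1 °C/min. Tm was taken as the Boltzmann-fit inflection point. ΔTm = Tm with ligand minus Tm without, and shifts beyond ±1 °C were counted significant.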

[6] = target: T1, HSP90 (Plasmodium falciparum 3D7); assay: Binding affinity to Plasmodium falciparum HSP90 nucleotide binding domain by SPR analysis
In short: (§1)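 Purified PfHsp90 and PfGRP94 nucleotide-binding domains were amine-coupled to a CM5 chip (3000 and 7000 RU, respectively), with a blank reference surface. Seven compound concentrations (0.4 nM–1 mM) were injected in triplicate at 30 µL/min, 25 °C, in random order. Running buffer: 10 mM HEPES pH 7.4, 150 mM NaCl, 0.005% P20, 1% DMSO, 2 mM MgCl2. Kd came from double-referenced sensorgrams.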

Plasmodium falciparum [7] = assay: Binding affinity to Plasmodium falciparum GRP94 nucleotide binding domain by SPR analysis; in short: as §1
[8] = Genotoxicity in Salmonella typhimurium TA1535 harboring pSK1002 assessed as survival at 0.0005 mg/ml in absence of Sprague-Dawley rat liver S9 fraction after by SOS/umu assay relative to control; assay type: toxicity, organism-based; conditions: salmonella enterica subsp. enterica serovar typhimurium, read-out: Survival
[9] = Genotoxicity in Salmonella typhimurium TA1535 harboring pSK1002 assessed as umu gene induction at 0.0005 mg/ml in absence of Sprague-Dawley rat liver S9 fraction after by SOS/umu assay relative to control; assay type: toxicity, organism-based; conditions: salmonella enterica subsp. enterica serovar typhimurium, read-out: FC
[10] = Genotoxicity in Salmonella typhimurium TA1535 harboring pSK1002 assessed as survival at 0.0005 mg/ml in presence of Sprague-Dawley rat liver S9 fraction after by SOS/umu assay relative to control; assay type: toxicity, organism-based; conditions: salmonella enterica subsp. enterica serovar typhimurium, read-out: Survival
[11] = Drug internalization in liposomes assessed as zeta potential at 500 uM in presence of pH 7.4 PBS buffer solution (reference value: -16.48 mV); assay type: physicochemical; conditions: artificial membrane, pH 7.4, 500 µM
In short: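 Zeta potential of liposomes loaded with compound (500 µM drug per 10 mM lipid), measured in the pH 4.0 citrate hydration buffer and again after buffer exchange to PBS pH 7.4; drug-free liposomes of the same lipid composition served as reference.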

Plasmodium falciparum [12] = assay: Antiplasmodial activity against Plasmodium falciparum 3D7 ring stage forms infected in human non-washed human RBC containing full drug dosages by [3H]-hypoxanthine incorporation assay; assay type: functional, organism-based; conditions: 3D7, Erythrocyte
Plasmodium falciparum [13] = assay: (§2) Antiplasmodial activity against chloroquine-sensitive Plasmodium falciparum 3D7 ring forms infected in human RBC incubated for 15 mins followed by compound removal and further incubation for 48 hrs by [3H]-hypoxanthine incorporation assay; assay type: functional, organism-based; conditions: 3D7, Erythrocyte
Plasmodium falciparum [14] = assay: as §2, with “RBC using compound encapsulated in to immunoliposome targeted to GPA” for “RBC”; assay type: functional, organism-based; conditions: 3D7, Erythrocyte
Plasmodium falciparum [15] = assay: Antiplasmodial activity against chloroquine-sensitive Plasmodium falciparum 3D7 late forms infected in human RBC incubated for 15 mins followed by compound removal and further incubation for 48 hrs by [3H]-hypoxanthine incorporation assay; assay type: functional, organism-based; conditions: 3D7, Erythrocyte
Plasmodium falciparum [16] = assay: Ratio of IC50 for antiplasmodial activity against chloroquine-sensitive Plasmodium falciparum 3D7 late forms infected in human RBC incubated for 15 mins followed by compound removal and further incubation for 48 hrs by [3H]-hypoxanthine incorporation assay to IC50 for antiplasmodial activity against chloroquine-sensitive Plasmodium falciparum 3D7 late forms infected in human RBC using compound …; assay type: functional
Plasmodium falciparum [17] = assay: Antiplasmodial activity against Plasmodium falciparum 3D7 late stage forms infected in human non-washed human RBC containing full drug dosages by [3H]-hypoxanthine incorporation assay; assay type: functional, organism-based; conditions: 3D7, Erythrocyte

SMILES | viability at 1 mg/ml [1] [%] | viability at 1 mg/ml [2] [%] | fold induction at 1 mg/ml [3] | selectivity ratio [4] | Activity [5] | Activity [6] | Activity (Plasmodium falciparum [7]) | further results
COc1ccccc1C1=CCN(CCC(O)c2ccc(F)cc2)CC1 (centres undefined) | 82.3 | 32.2 | 1 | – | – | – | – | –
N#Cc1ccc(N2CCC(NCCC(O)c3ccc(F)c4ccccc34)CC2)c(Cl)c1 (centres undefined) | – | – | – | 2.3 | inactive | inactive | inactive | –
COc1ccccc1N1CCN(CCC(O)c2ccc(F)c3ccccc23)CC1 (centres undefined) | – | – | – | – | inactive | inactive | inactive | –
N#Cc1ccc(N2CCC(NCCC(O)c3ccc(F)c4ccccc34)CC2)c(Br)c1 (centres undefined) | – | – | – | – | inactive | inactive | inactive | –
OC(CCN1CCN(c2ccccc2C(F)(F)F)CC1)c1ccc(F)cc1 (centres undefined) | 244 | 97 | 0.3 | – | – | – | – | –
OC(CCN1CCN(C(c2ccccc2)c2ccccc2)CC1)c1ccc(F)c(F)c1 (centres undefined) | – | – | – | – | – | – | – | viability at 0.0005 mg/ml [8]: 110%; fold induction at 0.0005 mg/ml [9]: 0.7; viability at 0.0005 mg/ml [10]: 94.7%
OC(CCN1CCN(C(c2ccccc2)c2ccccc2)CC1)c1ccc(F)c2ccccc12 (centres undefined) | – | – | – | 3.7 | inactive | inactive | inactive | –
OC(CCN1CCN(c2ccccc2C(F)(F)F)CC1)c1ccc(F)c2ccccc12 (stereo in doubt; 55) | 229 | 164 | 0.4 | – | – | – | – | –
N#Cc1ccc(N2CCC(NCCC(O)c3ccc(F)c4ccccc34)CC2)c(C(F)(F)F)c1 (stereo in doubt; 72) | – | – | – | 2.3 | – | – | – | Activity [11]: -18.2 mV; IC50 (Plasmodium falciparum [12]): 181 nM; IC50 (Plasmodium falciparum [13]): 867 nM; IC50 (Plasmodium falciparum [14]): 146 nM; IC50 (Plasmodium falciparum [15]): 916 nM; Ratio IC50 (Plasmodium falciparum [16]): 5.2; IC50 (Plasmodium falciparum [17]): 302 nM
